Calls of active or inactive are those of the source. No cut-off for these calls is given here.
Assays:
[1] = system: Pseudomonas aeruginosa; test: Antibacterial activity against Pseudomonas aeruginosa ATCC 27853 after 18 hrs in presence of NaCl by broth microdilution method; assay type: functional; conditions: ATCC 27853, 18 h
How it was run: (§1)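 Broth microdilution MIC against ATCC 27853 in Mueller-Hinton broth with added salt at final concentrations: NaCl 150 mM, KCl 4.5 mM, NH4Cl 6 µM, ZnCl2 8 µM, FeCl3 4 µM. Inoculum about 1 × 10^6 CFU/mL from exponential phase, mixed 1:1 with two-fold peptide dilutions. MIC read as no visible turbidity after 18 h at 37 °C.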

[2] = system: Pseudomonas aeruginosa; test: Antibacterial activity against Pseudomonas aeruginosa ATCC 27853 after 18 hrs in presence of ZnCl2 by broth microdilution method; assay type: functional; conditions: ATCC 27853, 18 h; how it was run: as §1
[3] = system: RAW264.7; test: Inhibition of LPS-induced NO production in mouse RAW264.7 cells at 10 mg/L after 18 hrs by Griess assay; assay type: functional, cell-based
How it was run: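 RAW264.7 cells (5 × 10^5/well) were stimulated with LPS at 100 ng/mL, with or without peptide at 10 mg/L, for 18 h at 37 °C. Nitrite in the medium was measured with Griess reagent at 540 nm against a NaNO2 standard curve. Three independent experiments.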

[4] = system: RAW264.7; test: Downregulation of LPS-induced IL-6 mRNA expression in mouse RAW264.7 cells at 10 mg/L after 18 hrs by real-time PCR analysis; assay type: functional, cell-based
How it was run: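 qRT-PCR: RAW264.7 cells were stimulated with LPS (100 ng/mL) with or without peptide at 10 mg/L for 18 h at 37 °C. Total RNA was taken up with TRIzol. Transcript levels were normalized to GAPDH and expressed as fold change versus untreated cells. Three experiments, triplicates each.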

[5] = system: Pseudomonas aeruginosa; test: Antibacterial activity against Pseudomonas aeruginosa 25349 clinical isolate after 18 hrs by broth microdilution method; assay type: functional; conditions: Pseudomonas aeruginosa, 25349, 18 h
[6] = system: Staphylococcus aureus; test: Antibacterial activity against Staphylococcus aureus ATCC 29213 after 18 hrs by broth microdilution method; assay type: functional; conditions: ATCC 29213, 18 h
How it was run: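 Broth microdilution. Exponential-phase bacteria grown in MHB at 37 °C, diluted to about 1 × 10^6 CFU/mL in MHB and mixed 1:1 with two-fold dilutions of peptide. MIC is the lowest concentration with no visible turbidity after 18 h at 37 °C. Controls were uninoculated broth and peptide-free culture. At least three repeats, duplicates each.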

[7] = system: Pseudomonas aeruginosa; test: Antibacterial activity against Pseudomonas aeruginosa ATCC 27853 after 18 hrs in presence of KCl by broth microdilution method; assay type: functional; conditions: ATCC 27853, 18 h; how it was run: as §1
[8] = system: Pseudomonas aeruginosa; test: Antibacterial activity against Pseudomonas aeruginosa ATCC 27853 after 18 hrs by broth microdilution method; assay type: functional; conditions: ATCC 27853, 18 h
How it was run: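 Broth microdilution in Mueller-Hinton broth. Exponential-phase bacteria (37 °C, 220 rpm shaking) were diluted to about 1 × 10^6 CFU/mL and mixed 1:1 with two-fold serial peptide dilutions. MIC is the lowest concentration with no visible turbidity after 18 h at 37 °C. Controls were uninoculated MHB and untreated culture. Run at least three times, two replicates each.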

[9] = system: Pseudomonas aeruginosa; test: Drug uptake in Pseudomonas aeruginosa ATCC 27853 treated with FITC-labeled compound at MIC after 30 mins by confocal fluorescence microscopy; assay type: ADME; conditions: 0.5 h
How it was run: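 Cells were pelleted at 5,000 g for 5 min, washed three times in PBS, smeared and imaged by confocal microscopy with 488 nm excitation.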

[10] = system: Pseudomonas aeruginosa; test: Antibacterial activity against ciprofloxacin-resistant Pseudomonas aeruginosa 11411 after 18 hrs by broth microdilution method; assay type: functional; conditions: Pseudomonas aeruginosa, 11411, 18 h
How it was run: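 Broth microdilution in Mueller-Hinton broth. Exponential-phase bacteria (37 °C, 220 rpm shaking) were diluted to about 1 × 10^6 CFU/mL and mixed 1:1 with two-fold serial peptide dilutions. Controls were uninoculated MHB and untreated culture. Run at least three times, two replicates each.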

[11] = system: Pseudomonas aeruginosa; test: Antibacterial activity against Pseudomonas aeruginosa ATCC 27853 after 18 hrs in presence of NH4Cl by broth microdilution method; assay type: functional; conditions: ATCC 27853, 18 h; how it was run: as §1
[12] = system: Pseudomonas aeruginosa; test: Antibacterial activity against Pseudomonas aeruginosa ATCC 27853 assessed as induction of cytoplasmic membrane depolarization after 90 min incubation under dark condition by diSC3-5 dye-based fluorescence analysis; assay type: functional
How it was run: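 Exponential-phase cells were washed three times in 5 mM HEPES (pH 7.4). diSC3-5 (0.4 µM final) and KCl (0.1 M final) were added, then the cells were incubated 90 min at 37 °C in the dark. Peptide at a range of concentrations was added and fluorescence followed at ex 622/em 670 nm. Three independent experiments, duplicates each.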

[13] = system: Pseudomonas aeruginosa; test: Antibacterial activity against Pseudomonas aeruginosa ATCC 27853 assessed as induction of membrane damage at MIC after 1 hr by TEM analysis; assay type: functional
How it was run: (§2)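 For TEM, exponential-phase cells were washed in PBS pH 7.4, adjusted to OD600 0.2 and treated at 1 × MIC for 60 min at 37 °C. Fixation was 2.5% glutaraldehyde at 4 °C overnight, then 2% osmium tetroxide for 70 min. Samples went through a graded ethanol series, ethanol/acetone and acetone before imaging. Untreated control.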

[14] = system: Pseudomonas aeruginosa; test: Antibacterial activity against Pseudomonas aeruginosa ATCC 27853 assessed as induction of membrane distortion at MIC after 1 hr by SEM analysis; assay type: functional
How it was run: (§3)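 For SEM, exponential-phase cells were washed in PBS pH 7.4, set to OD600 0.2 and exposed to 1 × MIC for 60 min at 37 °C. They were fixed in 2.5% glutaraldehyde at 4 °C overnight, dehydrated through graded ethanol and tert-butanol, dried, gold-coated and imaged. Untreated control. At least three repeats, duplicates.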

[15] = system: Pseudomonas aeruginosa; test: Antibacterial activity against Pseudomonas aeruginosa ATCC 27853 assessed as induction of membrane corrugation at MIC after 1 hr by SEM analysis; assay type: functional; how it was run: as §3
[16] = system: Pseudomonas aeruginosa; test: Antibacterial activity against Pseudomonas aeruginosa ATCC 27853 assessed as induction of intracellular content dispersion at MIC after 1 hr by TEM analysis; assay type: functional, cell-based; how it was run: as §2
[17] = system: Pseudomonas aeruginosa; test: Antibacterial activity against Pseudomonas aeruginosa ATCC 27853 assessed as induction of membrane integrity disruption at MIC after 15 mins by PI-staining based flow cytometry (reference value: 4.7%)
[18] = system: Pseudomonas aeruginosa; test: Antibacterial activity against Pseudomonas aeruginosa ATCC 27853 assessed as induction of membrane damage at MIC after 1 hr by SEM analysis; assay type: functional; how it was run: as §3

| Substance | MIC [1] | MIC [2] | inhibition [3] | Activity [4] | MIC [5] | MIC [6] | MIC [7] | MIC [8] | Drug uptake [9] | MIC [10] | MIC [11] | Activity [12] | Activity [13] | Activity [14] | Activity [15] | Activity [16] | Activity [17] | Activity [18] |
| --- | --- | --- | --- | --- | --- | --- | --- | --- | --- | --- | --- | --- | --- | --- | --- | --- | --- | --- |
| H-LRRLRRRWWRRRLRRL-NH2 | 16 mg/L | 8 mg/L | Active | Active | 16 mg/L | 8 mg/L | 8 mg/L | 8 mg/L | Active | 8 mg/L | 8 mg/L | – | – | – | – | – | – | – |
| H-LRRLRRRWWWRRRLRRL-NH2 | 8 mg/L | 8 mg/L | Active | Active | 4 mg/L | 8 mg/L | 4 mg/L | 4 mg/L | Active | 4 mg/L | 4 mg/L | Dose-dependent effect | Active | Active | Active | Active | 99.5% | Active |

Reference: ChEMBL document CHEMBL4007441, “Novel Design of Heptad Amphiphiles To Enhance Cell Selectivity, Salt Resistance, Antibiofilm Properties and Their Membrane-Disruptive Mechanism” (J Med Chem, 2017)
